Unmarked numbers belong to inactive results. The list shows a part of the results. Inconclusive results are not listed. Calls of active or inactive are those of the source.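 The calls were made as follows, unless noted: active = thallium flux slope above the same plate's solvent-control mean plus 3 SD in both duplicate wells; inconclusive = duplicate wells that disagreed; inactive = the rest.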
Test: native HEK Tl+ uptake effects, second counter-screen – HEK cells, counterscreen 2, counter-screen for KCC2 modulator project, confirmation (AID 1718);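 also: run without ouabain in cells lacking the KCC2 cotransporter; slope of fluorescence scaled to its starting value between 10 and 20 s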
Settings: HEK293 parental, thallium flux FluoZin-2 fluorescence slope; at 10 µM
Method in brief: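 Assay system – untransfected HEK cells, thallium influx assay · Buffer or medium – HBSS with 20 mM HEPES for dye loading · Doses – single 10 µM final compound dose, 0.1% DMSO · Times – 37 °C overnight growth, 48 min FluoZin2-AM loading · Detection – FluoZin-2 fluorescence kinetics · Benchmarks – bumetanide 2 mM as positive control · Repeats – Per-replicate slope values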

Row | SMILES | thallium flux slope
1 | CC(=O)NNC(=O)c1csc(Cc2c(Cl)sc3ccc(Cl)cc23)n1 | 0.0112 (active)
2 | Cc1ccc(N=Cc2c(O)n(-c3nccs3)c(=O)c3ccccc23)c(C)c1 | 0.00674 (active)
3 | Cc1cc(C)c2cc(CN(Cc3cccs3)Cc3nnnn3CC3CCCO3)c(=O)[nH]c2c1 (configuration not stated) | 0.00821
4 | COc1ccccc1N1CCN(C(=O)CSc2ncnc3c2cnn3-c2ccc(C)c(C)c2)CC1 | 0.0103
5 | O=C(Cn1c(-c2ccc(Cl)cc2)noc1=O)N1CCN(c2ccccc2F)CC1 | 0.00981
6 | COc1cccc2sc(Nc3nc(C)c(C(C)=O)s3)nc12 | 0.0124
7 | CCCCn1c(=S)[nH]c2ncccc2c1=O | 0.0266 (active)
8 | Cc1c(C(=O)NC(=S)NCc2cccnc2)oc2ccccc12 | 0.0284 (active)
9 | CS(=O)(=O)N(CC(=O)N1CCN(c2ccc(F)cc2)CC1)C1CCCCC1 | 0.0102
10 | Cc1ccc(C)c(NC(=S)NNC(=S)Nc2ccc(C(C)C)cc2)c1 | 0.0121
11 | COC(=O)c1sc(NC(=S)NC(=O)c2ccc(C)cc2)nc1C | 0.0234 (active)
12 | CC1CCCCN1S(=O)(=O)c1ccc(C(=O)Nc2nnc(-c3cccs3)o2)cc1 (configuration not stated) | 0.0123
13 | O=C(Nc1ccc2oc(-c3ccccc3F)nc2c1)c1ccco1 | 0.00945
14 | Cn1c(C(=O)NCCc2ccsc2)cc2c(=O)n(C)c3ccccc3c21 | 0.00931
15 | COc1cc(OC)cc(C(=O)NCCSCc2ccco2)c1 | 0.0101
16 | CSc1ncnc2sc(C)c(C)c12 | 0.0129 (active)
17 | O=C(Nc1ccn(Cc2ccccc2)n1)c1cccc(F)c1 | 0.00931
18 | COCCn1c(C)cc(C(=O)CSc2ncnc3sc4c(c23)CCC4)c1C | 0.0112

Row | SMILES | thallium flux slope
19 | COc1cccc(NC(=S)NC(=O)c2c(Cl)c(C)nn2C)c1 | 0.0309 (active)
20 | O=C(C1CCN(c2nnc(-n3cccc3)s2)CC1)N1CCc2ccccc2C1 | 0.0107
21 | O=C(CSc1ccc(-c2cccs2)nn1)Nc1ccccc1F | 0.0107
22 | CC1Cc2ccccc2N1C(=O)CSc1nc2ccccc2o1 (configuration not stated) | 0.00901
23 | COc1ccc(Cl)cc1C(=O)NNC(=S)NC(=O)/C=C/c1ccco1 | 0.0335 (active)
24 | COc1ccccc1-n1cnc2cc(NS(=O)(=O)c3ccccc3)ccc21 | 0.00966
25 | CCCCC(CC)CNC(=O)C(=O)C1C(=O)Nc2ccccc21 (configuration not stated) | 0.0126
26 | Cc1ccc(OCC(=O)N2CCN(C(=O)c3cccnc3)CC2)cc1 | 0.0114
27 | Oc1c(Cl)cc(Cl)c(Cl)c1Cc1c(O)c(Cl)cc(Cl)c1Cl | 0.0102
28 | O=C(c1cc(-c2ccc(O)cc2)on1)N1CCCc2ccccc21 | 0.0111
29 | Cn1c(CCCOc2ccc(Cl)cc2Cl)n[nH]c1=S | 0.00939
30 | Fc1ccc(COc2cccc(-c3n[nH]c(=S)o3)c2)cc1 | 0.0338 (active)
31 | O=C(Cc1csc(Nc2nc(=S)[nH]c3ccccc23)n1)NCCCN1CCN(c2cccc(Cl)c2)CC1 | 0.0172 (active)
32 | CCCCn1c(SCC(=O)NCC2CCCO2)nc2ccc(N3CCOCC3)cc2c1=O (configuration not stated) | 0.013 (active)
33 | Cc1cc(C(=O)NNC(=S)Nc2ccccc2C)cs1 | 0.0109
34 | Cc1ccccc1NC(=S)NNC(=O)c1cccc(Br)c1 | 0.0126
35 | O=C(CNCc1cccs1)Nc1cc(S(=O)(=O)N2CCCC2)ccc1Cl | 0.0101
36 | Cc1ccc(-n2ncc3c(Nc4cccc(C(=O)O)c4)ncnc32)cc1 | 0.0099

Test: inhibitors of Sendai virus-induced IRF3 signaling, primary screen, TLR/RLR signaling modifier project, cell-based, Sendai virus stimulus, luciferase, 10K MLSCN set (AID 602276;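 active = inhibition at or above 50% at 10 µM; inactive = inhibition below 50%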;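 also: firefly luciferase from ISG56 promoter only with Renilla not read in this screen; 0% = Sendai virus plus DMSO and 100% = medium plus DMSO without virus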)
Settings: HEK293 RL24 IRF3 luciferase reporter, at 10 µM, stronger effect = higher value

Row | SMILES | inhibition [%]
37 | O=c1c2ccccc2[nH]c(=S)n1CCN1CCC(=C(c2ccc(F)cc2)c2ccc(F)cc2)CC1 | 8.28
38 | O=C(C1CCN(c2nnc(-n3cccc3)s2)CC1)N1CCc2ccccc2C1 | 0.226
39 | COc1ccccc1-n1cnc2cc(NS(=O)(=O)c3ccccc3)ccc21 | -18.8

Test: inhibitors of poly I:C-induced TLR3 signaling, primary screen, cell-based, poly I:C stimulus, luciferase, 10K MLSCN set (AID 602277;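 active = inhibition of the reporter signal at or above 50%; inactive = inhibition below 50%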)
Settings: HEK293-TLR3 RL24 IRF3 luciferase reporter, at 10 µM, stronger effect = higher value

Row | SMILES | inhibition
40 | O=c1c2ccccc2[nH]c(=S)n1CCN1CCC(=C(c2ccc(F)cc2)c2ccc(F)cc2)CC1 | 23.8%
41 | O=C(C1CCN(c2nnc(-n3cccc3)s2)CC1)N1CCc2ccccc2C1 | 24.9%
42 | COc1ccccc1-n1cnc2cc(NS(=O)(=O)c3ccccc3)ccc21 | 98.4% (active)

Source: PubChem BioAssay
